{"source": "PubChem BioAssay AID588830", "about": "(Broad Institute, 2011)", "system": "ldlA[mSR-BI] CHO cells viability, CellTiter-Glo ATP, 3 h", "assay": "short-term cytotoxicity in ldlA[mSR-BI] cells, dose response, cytotoxicity control for SR-BI HDL uptake inhibitor project, cell-based, CellTiter-Glo luminescence, 3 h, dry powder (AID 588830)", "summary_of_the_method": "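Test system: ldlA[mSR-BI] cells, scavenger receptor B1-expressing line / Medium: PSG and 10% FCS in Ham's F12 / Dosing: 8-concentration series per compound, added by pin transfer / Timing: 3 h at 37 °C, then 10 min with reagent / Signal: luminescence of cellular ATP via Cell Titer Glo reagent / Measure: cytotoxicity IC50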"}
{"smiles": "C[C@H]1CN([C@@H](C)CO)C(=O)c2cccc(NC(=O)Nc3ccccc3)c2O[C@@H]1CN(C)Cc1ccc(C(F)(F)F)cc1", "values": [{"measurement": "IC50", "value": 66.6, "unit": "µM"}]}
